Experimental data: ChEMBL document CHEMBL4184291, “Discovery of N-arylpyrroles as agonists of GPR120 for the treatment of type II diabetes” (Bioorg Med Chem Lett, 2018)
pEC50: −log10 of the molar value.

How the values were obtained:
Mus musculus [1] = assay: Antidiabetic activity in diet-induced obese C57Bl/6 mouse model assessed as change in plasma glucose AUC at 0.1 mg/kg, po administered 30 mins prior to glucose challenge measured up to 90 mins post dose by OGTT; format: functional
Procedure, shortened: (§1)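 Diet-induced obese mice dosed orally at 0.1–3.0 mg/kg 30 min before an oral glucose load (time 0). Glucose followed from 30 min pre-glucose to 90 min post-glucose. Saxagliptin 1 mg/kg was the positive control.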

[2] = Plasma concentration in mouse at 3 mg/kg; format: ADME, organism-based; settings: in vivo
Procedure, shortened: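 Plasma exposure for a 3 mg/kg oral dose in mice was predicted from the mouse PK study, not measured directly. It was expressed as ng/mL and converted to µM.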

Mus musculus [3] = assay: Antidiabetic activity in po dosed diet-induced obese C57Bl/6 mouse model assessed as decrease in plasma glucose AUC administered 30 mins prior to glucose challenge measured up to 90 mins post dose by OGTT; format: functional, organism-based; procedure, shortened: as §1
[4] = biological target: 5-hydroxytryptamine receptor 5A (Homo sapiens) (UniProt P47898); assay: Displacement of […] from recombinant human 5-HT5A at 10 uM after 60 mins by scintillation counting method relative to control
Rattus norvegicus = organism: Rattus norvegicus; assay: Displacement of [35S]TBPS from rat GABA-gated chloride channel at 10 uM after 120 mins by scintillation counting method
[5] = Volume of distribution at steady state in dog at 1 mg/kg, iv by LC-MS/MS analysis; format: ADME, organism-based, Canis lupus familiaris; settings: in vivo, read-out: Vdss
[6] = Cmax in rat at 10 mg/kg, po by LC-MS/MS analysis; format: ADME, organism-based; design: dose 10 mg/kg, route oral; settings: in vivo
Cavia porcellus [7] = assay: Cardiotoxicity in guinea pig assessed as effect on QT interval at 22.4 mg/kg; format: toxicity, organism-based; settings: in vivo
Cytochrome P450 2C19 = Cytochrome P450 2C19 (Homo sapiens, UniProt P33261); assay: Inhibition of CYP2C19 (unknown origin); format: ADME
Cytochrome P450 3A4 = Cytochrome P450 3A4 (Homo sapiens, UniProt P08684); assay: Inhibition of CYP3A4 (unknown origin); format: ADME
[8] = Cmax in mouse at 14.6 mg/kg, po by LC-MS/MS analysis; format: ADME, organism-based; design: dose 14.6 mg/kg, route oral; settings: in vivo
[9] = Clearance in mouse at 1.15 mg/kg, iv by LC-MS/MS analysis; format: ADME, organism-based; settings: in vivo
Mus musculus [10] = assay: Antiobesity activity in diet-induced obesity C57Bl6/J mouse model assessed as final insulin level in plasma at 10 mg/kg bid for 15 days measured on day 15 post 6 hrs fasting (reference value: 7304 +/- 2967 pg/ml); format: functional
[11] = biological target: T1, Free fatty acid receptor 4 (Mus musculus, UniProt Q7TMA4); assay: Agonist activity at recombinant mouse GPR120 expressed in HEK293 cells; format: functional, cell-based
T1 sequence (Q7TMA4 whole entry): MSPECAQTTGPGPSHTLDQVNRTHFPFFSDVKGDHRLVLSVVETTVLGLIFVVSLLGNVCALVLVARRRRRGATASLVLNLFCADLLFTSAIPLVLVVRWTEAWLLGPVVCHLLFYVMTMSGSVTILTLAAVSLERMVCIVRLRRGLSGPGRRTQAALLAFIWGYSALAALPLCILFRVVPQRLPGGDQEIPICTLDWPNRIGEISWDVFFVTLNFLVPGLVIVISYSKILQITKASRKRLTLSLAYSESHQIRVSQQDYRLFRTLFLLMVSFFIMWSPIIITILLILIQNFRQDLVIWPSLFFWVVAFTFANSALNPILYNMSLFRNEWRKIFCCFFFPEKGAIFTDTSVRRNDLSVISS

Mus musculus [12] = organism: Mus musculus; assay: Selectivity ratio of EC50 for mouse GPR40 to EC50 for recombinant mouse GPR120 expressed in HEK293 cells; format: cell-based
[13] = Cmax in dog at 5 mg/kg, po by LC-MS/MS analysis; format: ADME, organism-based, Canis lupus familiaris; design: dose 5 mg/kg, route oral; settings: in vivo
[14] = Protein binding in human plasma; format: ADME, cell-free; settings: read-out: PPB (converted)
[15] = biological target: Sodium-dependent noradrenaline transporter (Homo sapiens) (UniProt P23975); assay: Displacement of [3H]nisoxetine from recombinant human norepinephrine transporter at 10 uM after 120 mins by scintillation counting method relative to control
[16] = biological target: T2, Free fatty acid receptor 4 (Homo sapiens, UniProt Q5NUL3); assay: Agonist activity at GPR120 in human HT-29 cells assessed as intracellular calcium flux; format: functional, cell-based
T2 sequence (Q5NUL3 whole entry): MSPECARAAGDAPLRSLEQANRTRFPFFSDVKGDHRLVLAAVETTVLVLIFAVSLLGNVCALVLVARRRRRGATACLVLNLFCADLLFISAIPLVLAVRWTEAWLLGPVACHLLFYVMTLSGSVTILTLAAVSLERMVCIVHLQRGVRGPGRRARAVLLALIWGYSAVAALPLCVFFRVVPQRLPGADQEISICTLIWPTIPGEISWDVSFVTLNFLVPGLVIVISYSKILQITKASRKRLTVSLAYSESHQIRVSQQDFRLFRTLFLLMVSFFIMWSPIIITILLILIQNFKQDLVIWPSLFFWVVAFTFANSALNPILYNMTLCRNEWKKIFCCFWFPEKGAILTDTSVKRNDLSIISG
Procedure, shortened: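 Calcium-flux EC50 measured in HT-29 cells, a low-expressing line with endogenous GPR120.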

[17] = AUClast in mouse at 14.6 mg/kg, po by LC-MS/MS analysis; format: ADME, organism-based; design: dose 14.6 mg/kg, route oral, time 0 - last; settings: in vivo
Mus musculus [18] = assay: Antidiabetic activity in diet-induced obese C57Bl/6 mouse model assessed as plasma concentration required to show reduction in glucose level at 3 mg/kg administered 30 mins prior to glucose challenge measured up to 90 mins post dose by OGTT; format: functional
[19] = biological target: Free fatty acid receptor 1 (Homo sapiens, UniProt O14842); assay: Agonist activity at human GPR40; format: functional
[20] = biological target: 5-hydroxytryptamine receptor 2B (Homo sapiens) (UniProt P41595); assay: Displacement of [125I](+/-)DOI from recombinant human 5-HT2B at 10 uM after 60 mins by scintillation counting method relative to control
Cavia porcellus [21] = assay: Cardiotoxicity in guinea pig assessed as decrease in mean arterial blood pressure at 22.4 mg/kg; format: toxicity, organism-based; design: scale not given: the % may be the effect or the level left; settings: in vivo
Cavia porcellus [22] = assay: Cardiotoxicity in guinea pig assessed as effect on heart rate at 22.4 mg/kg; format: toxicity, organism-based; settings: in vivo
Mus musculus [23] = assay: Antiobesity activity in diet-induced obesity C57Bl6/J mouse model assessed as change in plasma glucose level at 10 mg/kg qd for 15 days measured on day 15 post 6 hrs fasting; format: functional
[24] = Oral bioavailability in dog at 5 mg/kg by LC-MS/MS analysis; format: ADME, organism-based, Canis lupus familiaris; settings: in vivo
[25] = Clearance in rat at 2 mg/kg, iv by LC-MS/MS analysis; format: ADME, organism-based; settings: in vivo

Sequence of 5-hydroxytryptamine receptor 5A (Homo sapiens) (P47898 whole entry): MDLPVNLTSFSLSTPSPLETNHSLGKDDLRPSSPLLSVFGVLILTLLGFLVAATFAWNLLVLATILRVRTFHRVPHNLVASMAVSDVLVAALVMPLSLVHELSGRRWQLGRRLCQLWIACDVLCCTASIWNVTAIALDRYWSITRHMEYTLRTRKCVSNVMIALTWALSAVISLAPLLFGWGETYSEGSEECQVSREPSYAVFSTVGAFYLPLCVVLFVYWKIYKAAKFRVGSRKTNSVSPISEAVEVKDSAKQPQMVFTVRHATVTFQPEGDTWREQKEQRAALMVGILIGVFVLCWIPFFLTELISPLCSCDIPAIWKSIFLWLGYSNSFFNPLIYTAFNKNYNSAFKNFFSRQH
Sequence of Cytochrome P450 2C19 (P33261 whole entry): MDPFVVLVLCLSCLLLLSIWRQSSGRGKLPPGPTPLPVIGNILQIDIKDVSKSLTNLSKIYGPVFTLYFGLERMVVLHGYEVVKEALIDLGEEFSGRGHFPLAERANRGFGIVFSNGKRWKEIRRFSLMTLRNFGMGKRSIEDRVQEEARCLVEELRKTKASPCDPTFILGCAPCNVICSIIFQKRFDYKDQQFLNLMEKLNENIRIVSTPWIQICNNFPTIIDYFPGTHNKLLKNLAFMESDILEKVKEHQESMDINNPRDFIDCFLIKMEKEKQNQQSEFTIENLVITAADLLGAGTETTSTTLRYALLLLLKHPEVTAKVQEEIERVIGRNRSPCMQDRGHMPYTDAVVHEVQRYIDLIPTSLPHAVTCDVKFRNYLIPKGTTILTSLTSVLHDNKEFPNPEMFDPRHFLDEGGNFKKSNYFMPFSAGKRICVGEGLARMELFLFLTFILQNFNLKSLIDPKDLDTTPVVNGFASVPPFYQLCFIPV
Sequence of Cytochrome P450 3A4 (P08684 whole entry): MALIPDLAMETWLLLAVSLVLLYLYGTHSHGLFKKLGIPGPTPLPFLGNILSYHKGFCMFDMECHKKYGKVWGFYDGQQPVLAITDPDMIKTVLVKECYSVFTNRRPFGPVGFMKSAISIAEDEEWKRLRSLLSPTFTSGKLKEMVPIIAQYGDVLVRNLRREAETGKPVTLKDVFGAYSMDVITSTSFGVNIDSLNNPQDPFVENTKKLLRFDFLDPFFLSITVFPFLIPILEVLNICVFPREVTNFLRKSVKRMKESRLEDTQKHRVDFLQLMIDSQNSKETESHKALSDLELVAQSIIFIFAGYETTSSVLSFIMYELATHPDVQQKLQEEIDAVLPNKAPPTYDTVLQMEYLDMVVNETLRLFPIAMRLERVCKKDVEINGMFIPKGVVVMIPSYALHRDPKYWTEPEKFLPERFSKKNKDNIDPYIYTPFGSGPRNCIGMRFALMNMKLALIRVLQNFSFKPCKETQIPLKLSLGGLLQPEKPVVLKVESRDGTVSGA
Sequence of 5-hydroxytryptamine receptor 2B (Homo sapiens) (P41595 whole entry): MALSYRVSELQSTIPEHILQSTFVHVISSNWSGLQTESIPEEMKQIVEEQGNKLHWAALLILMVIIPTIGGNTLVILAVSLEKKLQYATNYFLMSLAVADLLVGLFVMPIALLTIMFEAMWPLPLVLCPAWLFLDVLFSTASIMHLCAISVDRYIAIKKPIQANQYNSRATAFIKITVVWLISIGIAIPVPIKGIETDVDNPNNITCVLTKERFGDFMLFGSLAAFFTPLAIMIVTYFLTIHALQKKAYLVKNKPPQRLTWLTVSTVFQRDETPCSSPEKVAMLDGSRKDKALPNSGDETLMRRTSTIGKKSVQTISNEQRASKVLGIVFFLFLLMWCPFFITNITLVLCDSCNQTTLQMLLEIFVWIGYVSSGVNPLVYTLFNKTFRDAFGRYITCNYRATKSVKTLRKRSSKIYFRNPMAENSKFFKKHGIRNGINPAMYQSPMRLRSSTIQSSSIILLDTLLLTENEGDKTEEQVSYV
Sequence of Sodium-dependent noradrenaline transporter (Homo sapiens) (P23975 whole entry): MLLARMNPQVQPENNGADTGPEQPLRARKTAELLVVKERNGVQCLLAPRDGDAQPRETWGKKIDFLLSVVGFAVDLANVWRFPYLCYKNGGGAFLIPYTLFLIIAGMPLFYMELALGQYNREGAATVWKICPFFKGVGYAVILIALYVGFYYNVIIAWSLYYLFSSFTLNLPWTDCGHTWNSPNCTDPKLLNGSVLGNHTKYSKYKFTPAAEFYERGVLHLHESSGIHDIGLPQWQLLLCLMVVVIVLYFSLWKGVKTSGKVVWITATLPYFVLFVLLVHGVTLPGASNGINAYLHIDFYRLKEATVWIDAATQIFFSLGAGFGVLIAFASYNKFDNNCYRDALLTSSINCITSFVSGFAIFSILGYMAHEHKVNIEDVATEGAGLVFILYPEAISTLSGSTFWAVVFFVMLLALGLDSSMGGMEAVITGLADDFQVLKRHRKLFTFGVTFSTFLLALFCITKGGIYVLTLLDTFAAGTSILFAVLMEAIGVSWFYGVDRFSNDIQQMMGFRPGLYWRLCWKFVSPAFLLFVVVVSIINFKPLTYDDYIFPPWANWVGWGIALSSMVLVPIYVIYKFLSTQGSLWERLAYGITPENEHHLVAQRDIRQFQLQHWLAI
Sequence of Free fatty acid receptor 1 (O14842 whole entry): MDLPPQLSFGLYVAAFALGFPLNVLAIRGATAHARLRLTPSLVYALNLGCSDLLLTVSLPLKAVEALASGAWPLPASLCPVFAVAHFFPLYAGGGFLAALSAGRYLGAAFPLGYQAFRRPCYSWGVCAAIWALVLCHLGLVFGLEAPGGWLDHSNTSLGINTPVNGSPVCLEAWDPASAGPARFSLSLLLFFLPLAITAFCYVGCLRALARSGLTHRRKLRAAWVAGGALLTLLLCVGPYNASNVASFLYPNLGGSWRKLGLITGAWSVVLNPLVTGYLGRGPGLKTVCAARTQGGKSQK

SMILES: O=C(O)CCc1cc(F)c(OCc2c(C(F)(F)F)ccn2-c2ccc(Cl)cc2)c(F)c1
- Activity (Mus musculus [1]): 8%
- concentration [2]: 8.64 µM
- Activity (Mus musculus [3]): Dose-dependent effect
- inhibition [4]: 58%
- inhibition (Rattus norvegicus): 66%
- Vd [5]: 0.52 L/kg
- Cmax [6]: 11600 ng/mL
- Activity (Cavia porcellus [7]): Non-Toxic
- INH (Cytochrome P450 2C19): 10 µM
- INH (Cytochrome P450 3A4): > 10 µM
- Cmax [8]: 18700 ng/mL
- clearance [9]: 4.9 mL/min/kg
- Activity (Mus musculus [10]): 6225 pg/mL
- pEC50 [11]: 6.71
- Ratio EC50 (Mus musculus [12]): 18
- Cmax [13]: 8920 ng/mL
- fraction unbound [14]: 0.0008
- inhibition [15]: 51%
- pEC50 [16]: 6.86
- AUC(0-t) [17]: 81700 ng·h/mL
- EC (Mus musculus [18]): 32 nM
- pEC50 [19]: 5.48
- inhibition [20]: 62%
- Activity (Cavia porcellus [21]): 10%
- Activity (Cavia porcellus [22]): Non-Toxic
- Activity (Mus musculus [23]): -23.7 mg/dL
- bioavailability [24]: 145%
- clearance [25]: 3.2 mL/min/kg
